Assay outcomes from PubChem BioAssay.
This is a sample that favours compounds with a hit; in the whole collection about 2.7% have one here.
OXTR potentiator = potentiators of human oxytocin receptor; P30559; CHO-OTR cells, Fluo-8 calcium fluorescence, potentiator mode; 0% = oxytocin EC15, 100% = EC100; activation, % at 3 µM; 320,000 tested, 0.061% active; AID 2445;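 active means activation above that plate's cutoff, the mean activation of tested compounds plus 3 SD, cut at about 6.6% in these data, passing the limit was not always enough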
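Assay system: CHO-OTR cells, human receptor / Also added: oxytocin at about EC15, sub-maximal agonist stimulus / Dosing: single dose, 3.0 µM nominal final compound concentration / Incubation: 6 min pre-incubation, 100 s read / Technique: Fluo-8 calcium dye fluorescence / Read-out: % activation vs EC15 and EC100 oxytocin / Benchmarks: EC15 oxytocin low, 75 nM oxytocin high / Replicates: singlicate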
OXTR ag = human OXTR agonism. CHO-OTR cells, Fluo-8 calcium fluorescence; normalized: DMSO 0%, oxytocin 100%. activation, % at 3 µM. 320,000 tested, 0.32% active;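 active means activation above the mean of all tested compounds plus 3 SD, cutoff set per screening run, cut at about 20% in these data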;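 further: peak over basal fluorescence ratio from a 100 s FLIPR kinetic read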
OX1R antag-1 = human HCRTR1 antagonism | inhibition, % at 5 µM | 330,000 tested, 0.43% active | CHO/OX1R cells, Fluo-8 calcium fluorescence, orexin A | O43613;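 active means inhibition above its plate's threshold, mean inhibition of all tested compounds on the plate plus 3 SD, cut at about 37% in these data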
Target sequence (O43613 whole entry, looked up): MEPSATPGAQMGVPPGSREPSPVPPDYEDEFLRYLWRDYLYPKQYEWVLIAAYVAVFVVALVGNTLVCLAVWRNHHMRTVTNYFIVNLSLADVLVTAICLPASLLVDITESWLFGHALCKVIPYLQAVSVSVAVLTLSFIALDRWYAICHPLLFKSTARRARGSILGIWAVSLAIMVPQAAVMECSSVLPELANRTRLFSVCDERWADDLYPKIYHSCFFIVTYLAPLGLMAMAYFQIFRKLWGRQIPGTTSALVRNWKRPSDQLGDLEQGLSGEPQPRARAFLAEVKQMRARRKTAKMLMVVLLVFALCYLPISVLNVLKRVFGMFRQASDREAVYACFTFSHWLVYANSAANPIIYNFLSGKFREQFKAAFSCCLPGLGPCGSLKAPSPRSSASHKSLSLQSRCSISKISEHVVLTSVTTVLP
V1R ag counter = V1a receptor agonism, counter-screen for OXTR agonists; P37288; activation, % at 3 µM; CHO-V1R cells, Fluo-8 calcium fluorescence, agonist mode; 0% DMSO, 100% 3 nM vasopressin; 320,000 tested, 0.25% active;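 active means activation above the mean activation of all tested compounds plus 3 SD, per screening run, cut at about 20% in these data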;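 further: signal is peak over basal fluorescence ratio across a 100 second FLIPR read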
OX1R antag-2 = OX1R (human) antagonism; 330,000 tested, 1.8% active; OX1R-expressing cells, FRET antagonist read-out; inhibition, % at 6.6 µM; O43613; AID 485270; in the data active means inhibition mostly above about 38%, no sharp cut-off; inactive means mostly below about 40%
CHO parental Ca = counter-screen for OX1R antagonists: effect in parental CHO cells; parental CHO-K1, ATP-induced calcium, Fluo-8 fluorescence; inhibition, % at 5.6 µM; 330,000 tested, 0.63% active;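 active means inhibition above that plate's mean sample inhibition plus 3 SD, cut at about 26% in these data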
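Material – parental CHO cells · Reagent – ATP stimulus · Compound – single nominal dose of 5.6 µM per compound · Detection – Fluo-8 fluorescence · Read-out basis – percent inhibition of calcium signal · Controls – ATP-challenged DMSO wells low, unchallenged DMSO wells high · Repeats – no replicates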
OX1R Fluo8 conf = confirmation of human orexin 1 receptor antagonists | shares compounds with OX1R antag-1 | CHO/OX1R cells, orexin A calcium Fluo-8 fluorescence | inhibition, % at 5 µM | 1,100 tested, 38% active | AID 492963; in the data active means inhibition above about 29%
CHO Ca triplic = signal in parental CHO cells, OX1R antagonist counter-screen. 1,100 tested, 9.3% active. inhibition, % at 5.6 µM. parental CHO-K1, ATP-induced calcium, Fluo-8 fluorescence. shares compounds with OX1R antag-1;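 active means inhibition above a per-plate limit, the mean inhibition of that plate's test compounds plus 3 SD, cut at about 25% in these data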
Numbers stand for hits; – = inactive; · = no result given.

SMILES	OXTR potentiator	OXTR ag	OX1R antag-1	V1R ag counter	OX1R antag-2	CHO parental Ca	OX1R Fluo8 conf	CHO Ca triplic
CCc1nc(C)c(C(=O)N2CCCC(C(=O)Nc3cccc(-c4cccc(C)c4)c3)C2)o1 (configuration not stated)	–	–	–	–	–	–	·	·
CCC1Oc2ccccc2N(CC(=O)NC2CCCCC2C)C1=O (configuration not stated)	–	–	–	–	–	–	·	·
COC(=O)[C@H](CC(C)C)NC(=O)NC1CCCc2ccccc21 (some centres not stated)	–	–	–	–	–	–	–	–
C[C@@H]1CN([C@@H](C)CO)C(=O)c2cccc(NC(=O)Nc3ccc(F)cc3)c2O[C@@H]1CN(C)Cc1ccc(Oc2ccccc2)cc1	–	–	52	–	–	–	62	–
O=C(O/N=C1\CCS(=O)(=O)c2sccc21)c1c(F)cccc1F	–	–	43.6	–	–	–	–	–
Cc1c(NC(=O)c2cccc(-c3cc4ccccc4oc3=O)c2)cccc1-c1nc2ncccc2o1	–	–	–	–	–	–	–	–
COc1cccc(-c2csc(N3CCN(C(=O)Nc4ccc(Cl)cc4)CC3)n2)c1	–	–	–	–	–	–	–	–
OCCCc1nc2n(n1)C(c1ccccc1)C=C(c1ccc(F)cc1)N2 (configuration not stated)	–	–	–	–	–	–	·	·
C=CCOc1ccccc1/C=N/NC(=O)Cc1ccc(C)cc1	–	–	–	–	–	–	·	·
COc1ccc(C(=O)NNC(=O)c2ccncc2)cc1[N+](=O)[O-]	–	–	–	–	–	–	·	·
CCOC(=O)C(Cc1ccccc1)NC(=O)Cn1nnc(-c2ccccc2)n1 (configuration not stated)	–	–	–	–	–	–	52	–
COc1ccc2nc(NC(=O)c3ccc(F)cc3)sc2c1	–	–	–	–	–	–	·	·
C/C(=C/c1ccccc1)C(=O)N1CCN(c2ccc(F)cc2)CC1	–	–	–	–	–	–	·	·
COc1ccccc1CN1CC(C(=O)N(Cc2cnn(C)c2)C(C)C)CCC1=O (configuration not stated)	–	–	–	–	–	–	·	·
Nc1cc(=O)[nH]c(SCC(=O)N2CCCC2)n1	–	–	–	–	–	–	·	·
Cc1cc(C(=O)COC(=O)c2ccc(O)cc2O)c(C)n1-c1ccccc1	–	–	–	–	–	–	–	–
CCN(CC)CC(C)(C)COC(=O)c1oc2ccccc2c1C	–	–	–	–	–	–	·	·
Cc1ccc(OCc2cc(C(=O)N3CCC(c4ccccc4Cl)C3)no2)cc1C (configuration not stated)	–	–	–	–	–	–	·	·
Cc1cccnc1NC(=O)C1CCC1	–	–	–	–	–	–	·	·
CCOC(=O)c1c(C)[nH]c(C)c1S(=O)(=O)NC(CC)CN1CCOCC1 (configuration not stated)	–	–	–	–	–	–	·	·
COc1cccc(S(=O)(=O)NC2CCN(C#N)C2)c1 (configuration not stated)	–	–	–	–	–	–	·	·
CCN(CC)c1ccc(/C=N\NC(N)=O)cc1	–	–	–	–	–	–	–	–
COc1ccc(S(=O)(=O)N2CCN(CC(=O)NCCc3cccs3)CC2)cc1	–	–	–	–	–	–	·	·
O=C(c1ccccc1)c1c2c(cc3sc4ccccc4[n+]13)-c1cccc3cccc-2c13	–	–	–	–	–	–	36	37
Fc1cccc2sc(Nc3nc4ccccc4s3)nc12	–	–	36	–	–	–	51	–
SMILES	OXTR potentiator	OXTR ag	OX1R antag-1	V1R ag counter	OX1R antag-2	CHO parental Ca	OX1R Fluo8 conf	CHO Ca triplic
CC(C)CN1C(=O)c2ccc(C(=O)NCc3ccccn3)cc2C1=O	–	–	–	–	–	–	·	·
CC(=O)N/C(=C\c1ccccc1)C(=O)OCCCOC(=O)/C(=C/c1ccccc1)NC(C)=O	–	–	–	–	–	–	·	·
CC12CCC(c3c(C(=O)Nc4nccs4)nn(-c4ccccc4)c31)C2(C)C (configuration not stated)	–	–	–	–	–	–	·	·
O=C(N/N=C/c1ccco1)c1cc(-c2ccc3ccccc3c2)n[nH]1	–	–	44	–	–	–	–	–
Cc1cc(N2CCOCC2)nc(NCc2ccccc2)n1	–	–	–	–	–	–	·	·
CCOc1ccc(NC(=O)c2cc(S(=O)(=O)N3CCOCC3)cn2C)cc1	–	–	–	–	–	–	·	·
O=C(CN(C(=O)CNC(=O)c1ccco1)c1cccc(F)c1)NC1CCCCC1	–	–	–	–	–	–	·	·
CCCOc1ccc(NC(=O)CC2C(=O)N(c3ccc(OCC)cc3)C(=S)N2C2CC2)cc1 (configuration not stated)	–	–	–	–	–	–	·	·
COc1ccc(/C(C)=N/NC(=S)NCCc2ccccc2)c(O)c1	–	–	–	–	–	–	·	·
CCC(NC(=O)c1cc(COc2cc(C)c(Cl)c(C)c2)on1)c1ccncc1 (configuration not stated)	–	–	42.3	–	–	–	–	–
O=C(Nc1ccc(OC(F)(F)F)cc1)N1CCN(c2ccnc3cc(Cl)ccc23)CC1	–	–	–	–	–	–	–	35.4
COc1ccc(CN(C)S(=O)(=O)c2nnc(NC(=O)c3ccc(C)cc3)s2)cc1OC	–	–	–	–	–	–	·	·
O=C(c1ccccc1)N1CCN(c2nc3ccc([N+](=O)[O-])cc3s2)CC1	–	–	–	–	–	–	–	–
COc1ccc(Cl)cc1N(CC(=O)NC1CC2CCC1C2)S(=O)(=O)c1ccccc1 (configuration not stated)	–	–	–	–	–	–	·	·
Cc1cccn2c(=O)c3cc(C(=O)NC4CCCC4)n(C)c3nc12	–	–	–	–	–	–	·	·
CC1(c2ccccc2Cl)NC(=O)N(CC(=O)c2ccc3c(c2)OCO3)C1=O (configuration not stated)	–	–	–	–	–	–	·	·
Cc1ccc(S(=O)(=O)N2[C@@H](c3ccccc3)C(C(=O)O)=CC[C@H]2c2cccc(C)c2)cc1	–	–	–	–	–	–	·	·
O=C(NCc1nc(-c2ccc(C(F)(F)F)cc2)no1)Nc1cc(Cl)cc(Cl)c1	–	–	–	–	–	–	–	48
